In ChEMBL document CHEMBL3864121, “Development of ebsulfur analogues as potent antibacterials against methicillin-resistant Staphylococcus aureus” (Bioorg Med Chem, 2016):
In brackets after ≈: the same amount, converted by molar mass.

Legend:
[1] = test system: Staphylococcus aureus; test: Antibacterial activity against methicillin-sensitive Staphylococcus aureus ATCC 6538 measured after overnight incubation by broth double-dilution method; type: functional
Summary of the method: (§1)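 MIC by broth double-dilution in liquid Mueller-Hinton medium. Values are reported in µg/mL.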

[2] = test system: Staphylococcus aureus; test: Antibacterial activity against methicillin-sensitive Staphylococcus aureus ATCC 25923 measured after overnight incubation by broth double-dilution method; type: functional; summary of the method: as §1
[3] = test system: Staphylococcus aureus; test: Antibacterial activity against methicillin-sensitive Staphylococcus aureus ATCC 29213 measured after overnight incubation by broth double-dilution method; type: functional; summary of the method: as §1
[4] = test system: Staphylococcus aureus; test: Antibacterial activity against methicillin-resistant Staphylococcus aureus ATCC 33591 measured after overnight incubation by broth double-dilution method; type: functional; summary of the method: as §1
[5] = test system: Staphylococcus aureus; test: Antibacterial activity against methicillin-resistant Staphylococcus aureus 1 measured after overnight incubation by broth double-dilution method; type: functional; summary of the method: as §1
[6] = test system: Staphylococcus aureus; test: Antibacterial activity against methicillin-resistant Staphylococcus aureus 2 measured after overnight incubation by broth double-dilution method; type: functional; summary of the method: as §1
[7] = test system: Staphylococcus aureus; test: Antibacterial activity against methicillin-resistant Staphylococcus aureus BRS3 measured after overnight incubation by broth double-dilution method; type: functional; summary of the method: as §1
[8] = test system: Staphylococcus aureus; test: Antibacterial activity against methicillin-resistant Staphylococcus aureus C1 measured after overnight incubation by broth double-dilution method; type: functional; summary of the method: as §1
[9] = test system: Staphylococcus aureus; test: Antibacterial activity against methicillin-resistant Staphylococcus aureus C2 measured after overnight incubation by broth double-dilution method; type: functional; summary of the method: as §1
[10] = test system: Staphylococcus aureus; test: Antibacterial activity against methicillin-resistant Staphylococcus aureus C7 measured after overnight incubation by broth double-dilution method; type: functional; summary of the method: as §1
[11] = test system: Staphylococcus aureus; test: Antibacterial activity against methicillin-resistant Staphylococcus aureus C14 measured after overnight incubation by broth double-dilution method; type: functional; summary of the method: as §1
[12] = test system: Staphylococcus aureus; test: Antibacterial activity against methicillin-resistant Staphylococcus aureus C16 measured after overnight incubation by broth double-dilution method; type: functional; summary of the method: as §1
[13] = test system: Staphylococcus aureus; test: Antibacterial activity against methicillin-resistant Staphylococcus aureus C19 measured after overnight incubation by broth double-dilution method; type: functional; summary of the method: as §1
[14] = test system: Staphylococcus aureus; test: Antibacterial activity against methicillin-resistant Staphylococcus aureus G1 measured after overnight incubation by broth double-dilution method; type: functional; summary of the method: as §1
[15] = test system: Staphylococcus aureus; test: Antibacterial activity against methicillin-resistant Staphylococcus aureus G6 measured after overnight incubation by broth double-dilution method; type: functional; summary of the method: as §1
[16] = test system: Staphylococcus aureus; test: Antibacterial activity against methicillin-resistant Staphylococcus aureus G12 measured after overnight incubation by broth double-dilution method; type: functional; summary of the method: as §1
[17] = test system: Staphylococcus aureus; test: Antibacterial activity against methicillin-resistant Staphylococcus aureus G14 measured after overnight incubation by broth double-dilution method; type: functional; summary of the method: as §1
[18] = test system: Staphylococcus aureus; test: Antibacterial activity against methicillin-resistant Staphylococcus aureus NRS4 measured after overnight incubation by broth double-dilution method; type: functional; summary of the method: as §1
[19] = test system: Staphylococcus aureus; test: Antibacterial activity against methicillin-resistant Staphylococcus aureus NRS51 measured after overnight incubation by broth double-dilution method; type: functional; summary of the method: as §1
[20] = test system: Staphylococcus aureus; test: Antibacterial activity against methicillin-resistant Staphylococcus aureus NRS77 measured after overnight incubation by broth double-dilution method; type: functional; summary of the method: as §1
[21] = test system: Staphylococcus aureus; test: Antibacterial activity against methicillin-resistant Staphylococcus aureus S14 measured after overnight incubation by broth double-dilution method; type: functional; summary of the method: as §1
[22] = test system: Staphylococcus aureus; test: Antibacterial activity against methicillin-resistant Staphylococcus aureus S17 measured after overnight incubation by broth double-dilution method; type: functional; summary of the method: as §1
[23] = test system: Staphylococcus aureus; test: Antibacterial activity against methicillin-resistant Staphylococcus aureus S22 measured after overnight incubation by broth double-dilution method; type: functional; summary of the method: as §1
[24] = test system: Staphylococcus aureus; test: Antibacterial activity against methicillin-resistant Staphylococcus aureus S24 measured after overnight incubation by broth double-dilution method; type: functional; summary of the method: as §1
[25] = test system: Staphylococcus aureus; test: Antibacterial activity against methicillin-resistant Staphylococcus aureus USA100 measured after overnight incubation by broth double-dilution method; type: functional; summary of the method: as §1
[26] = test system: Staphylococcus aureus; test: Antibacterial activity against methicillin-resistant Staphylococcus aureus USA200 measured after overnight incubation by broth double-dilution method; type: functional; summary of the method: as §1
[27] = test system: Staphylococcus aureus; test: Antibacterial activity against methicillin-resistant Staphylococcus aureus USA300 measured after overnight incubation by broth double-dilution method; type: functional; summary of the method: as §1
[28] = test system: Staphylococcus aureus; test: Antibacterial activity against methicillin-resistant Staphylococcus aureus USA600 measured after overnight incubation by broth double-dilution method; type: functional; summary of the method: as §1
[29] = test system: Staphylococcus epidermidis; test: Antibacterial activity against Staphylococcus epidermidis ATCC 35984 measured after overnight incubation by broth double-dilution method; type: functional; conditions: RP62A
Summary of the method: (§2)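 MIC by broth double-dilution in Mueller-Hinton medium. Re-testing at the time-kill inoculum used 1×10^6 CFU/mL.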

[30] = test system: Enterococcus faecalis; test: Antibacterial activity against Enterococcus faecalis ATCC 29212 measured after overnight incubation by broth double-dilution method; type: functional; summary of the method: as §2
[31] = test system: Enterococcus faecalis; test: Antibacterial activity against Enterococcus faecalis ATCC 49533 measured after overnight incubation by broth double-dilution method; type: functional; summary of the method: as §2
[32] = test system: Enterococcus faecium; test: Antibacterial activity against Enterococcus faecium BM4105-RF measured after overnight incubation by broth double-dilution method; type: functional; summary of the method: as §1
[33] = test system: Enterococcus; test: Antibacterial activity against Vancomycin-resistant Enterococcus measured after overnight incubation by broth double-dilution method; type: functional; summary of the method: as §1
[34] = test system: Listeria monocytogenes; test: Antibacterial activity against Listeria monocytogenes ATCC 19115 measured after overnight incubation by broth double-dilution method; type: functional; summary of the method: as §2
[35] = test system: Mycolicibacterium smegmatis; test: Antibacterial activity against Mycobacterium smegmatis MC2-155 measured after overnight incubation by broth double-dilution method; type: functional; conditions: str. MC2 155; summary of the method: as §1
[36] = Cytotoxicity against HEK293 cells assessed as cell death at […] measured after 24 hrs by resazurin dye-based fluorescence analysis relative to untreated control; type: toxicity; conditions: human, hek293, 24 h
[37] = test system: Staphylococcus aureus; test: Antibiofilm activity against methicillin-sensitive Staphylococcus aureus ATCC 6538 assessed as reduction of biofilm at […] measured after 24 hrs by crystal violet staining based method relative to control; type: functional; design: scale not given: the % may be the effect or the level left
[38] = test system: Staphylococcus epidermidis; test: Antibiofilm activity against Staphylococcus epidermidis ATCC 35984 assessed as reduction of biofilm at […] ug/ml measured after 24 hrs by crystal violet staining based method relative to control; type: functional, RP62A; design: scale not given: the % may be the effect or the level left

Q: What does the source list for `O=c1c2ccccc2sn1CCc1ccccc1`?
A: MIC [1]: 3.9 µg/mL (≈ 15.3 µM); MIC [2]: 1 µg/mL (≈ 3.92 µM); MIC [3]: 2 µg/mL (≈ 7.83 µM); MIC [4]: 1 µg/mL (≈ 3.92 µM); MIC [5]: 1 µg/mL (≈ 3.92 µM); MIC [6]: 1 µg/mL (≈ 3.92 µM); MIC [7]: 2 µg/mL (≈ 7.83 µM); MIC [8]: 2 µg/mL (≈ 7.83 µM); MIC [9]: 2 µg/mL (≈ 7.83 µM); MIC [10]: 2 µg/mL (≈ 7.83 µM); MIC [11]: 2 µg/mL (≈ 7.83 µM); MIC [12]: 3.9 µg/mL (≈ 15.3 µM); MIC [13]: 1 µg/mL (≈ 3.92 µM); MIC [14]: 0.5 µg/mL (≈ 1.96 µM); MIC [15]: 1 µg/mL (≈ 3.92 µM); MIC [16]: 1 µg/mL (≈ 3.92 µM); MIC [17]: 1 µg/mL (≈ 3.92 µM); MIC [18]: 2 µg/mL (≈ 7.83 µM); MIC [19]: 2 µg/mL (≈ 7.83 µM); MIC [20]: 2 µg/mL (≈ 7.83 µM); MIC [21]: 0.5 µg/mL (≈ 1.96 µM); MIC [22]: 1 µg/mL (≈ 3.92 µM); MIC [23]: 3.9 µg/mL (≈ 15.3 µM); MIC [24]: 2 µg/mL (≈ 7.83 µM); MIC [25]: 3.9 µg/mL (≈ 15.3 µM); MIC [26]: 2 µg/mL (≈ 7.83 µM); MIC [27]: 2 µg/mL (≈ 7.83 µM); MIC [28]: 3.9 µg/mL (≈ 15.3 µM); MIC [29]: 2 µg/mL (≈ 7.83 µM); MIC [30]: > 125 µg/mL; MIC [31]: > 125 µg/mL; MIC [32]: > 125 µg/mL; MIC [33]: 1 µg/mL (≈ 3.92 µM); MIC [34]: 3.9 µg/mL (≈ 15.3 µM); MIC [35]: 2 µg/mL (≈ 7.83 µM); Activity [36]: > 20%

Q: Which results are given for `COc1cc(OC)cc(-n2sc3ccccc3c2=O)c1`?
A: MIC [1]: 1 µg/mL (≈ 3.48 µM); MIC [2]: 0.5 µg/mL (≈ 1.74 µM); MIC [3]: ≤ 0.25 µg/mL; MIC [4]: ≤ 0.25 µg/mL; MIC [5]: ≤ 0.25 µg/mL; MIC [6]: 1 µg/mL (≈ 3.48 µM); MIC [7]: 2 µg/mL (≈ 6.96 µM); MIC [8]: 0.5 µg/mL (≈ 1.74 µM); MIC [9]: ≤ 0.25 µg/mL; MIC [10]: 0.5 µg/mL (≈ 1.74 µM); MIC [11]: 2 µg/mL (≈ 6.96 µM); MIC [12]: 2 µg/mL (≈ 6.96 µM); MIC [13]: ≤ 0.25 µg/mL; MIC [14]: 1 µg/mL (≈ 3.48 µM); MIC [15]: 1 µg/mL (≈ 3.48 µM); MIC [16]: 0.5 µg/mL (≈ 1.74 µM); MIC [17]: ≤ 0.25 µg/mL; MIC [18]: 2 µg/mL (≈ 6.96 µM); MIC [19]: 1 µg/mL (≈ 3.48 µM); MIC [20]: 2 µg/mL (≈ 6.96 µM); MIC [21]: ≤ 0.25 µg/mL; MIC [22]: 1 µg/mL (≈ 3.48 µM); MIC [23]: 0.5 µg/mL (≈ 1.74 µM); MIC [24]: ≤ 0.25 µg/mL; MIC [25]: 0.5 µg/mL (≈ 1.74 µM); MIC [26]: 0.5 µg/mL (≈ 1.74 µM); MIC [27]: ≤ 0.25 µg/mL; MIC [28]: 2 µg/mL (≈ 6.96 µM); MIC [29]: 0.25 µg/mL (≈ 0.87 µM); MIC [30]: 2 µg/mL (≈ 6.96 µM); MIC [31]: 7.8 µg/mL (≈ 27.1 µM); MIC [32]: 3.9 µg/mL (≈ 13.6 µM); MIC [33]: 0.5 µg/mL (≈ 1.74 µM); MIC [34]: 2 µg/mL (≈ 6.96 µM); MIC [35]: 2 µg/mL (≈ 6.96 µM); Activity [37]: 40%; Activity [38]: 50%; Activity [36]: > 20%

Q: With `O=c1c2ccccc2sn1C1CCCC1` as the compound, how does the MIC [1] read?
A: 7.8 µg/mL (≈ 35.6 µM)

Q: And the MIC [3]?
A: 2 µg/mL (≈ 9.12 µM)

Q: And the MIC [5]?
A: 2 µg/mL (≈ 9.12 µM)

Q: What about the MIC [8] of the same compound?
A: 3.9 µg/mL (≈ 17.8 µM)

Q: And the MIC [11]?
A: 3.9 µg/mL (≈ 17.8 µM)

Q: And the MIC [14]?
A: 2 µg/mL (≈ 9.12 µM)

Q: What about the MIC [16] of the same compound?
A: 3.9 µg/mL (≈ 17.8 µM)

Q: What about the MIC [21] of the same compound?
A: 0.5 µg/mL (≈ 2.28 µM)

Q: What about the MIC [23] of the same compound?
A: 7.8 µg/mL (≈ 35.6 µM)

Q: What about the MIC [28] of the same compound?
A: 7.8 µg/mL (≈ 35.6 µM)

Q: And the MIC [29]?
A: 2 µg/mL (≈ 9.12 µM)

Q: What about the MIC [30] of the same compound?
A: > 125 µg/mL

Q: And the MIC [31]?
A: > 125 µg/mL

Q: What about the MIC [32] of the same compound?
A: > 125 µg/mL

Q: And the MIC [33]?
A: 2 µg/mL (≈ 9.12 µM)

Q: And the MIC [35]?
A: 2 µg/mL (≈ 9.12 µM)

Q: What about the Activity [36] of the same compound?
A: > 20%
